Key:
Rattus norvegicus = experiment: Toxicity in iv dosed Sprague-Dawley rat assessed as reduction in heart rate; format: organism-based; conditions: in vivo
How it was run: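 Male Sprague-Dawley rats anesthetized with ip pentobarbital sodium (50 mg/kg); phosphate form injected iv over about 30 s at 0.03 to 3 mg/kg. Heart rate counted from R waves of lead II ECG before dosing and 1, 2, 3, 4, 5, 10 and 15 min after. ID50 is the dose lowering heart rate by 50% versus vehicle control; 3-6 animals per compound.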

[1] = molecular target: Sphingosine 1-phosphate receptor 1 (Homo sapiens, UniProt P21453); experiment: Agonist activity at human S1P1 receptor expressed in human Chem1 cells assessed as intracellular calcium mobilization; format: functional, cell-based
[2] = molecular target: Sphingosine 1-phosphate receptor 3 (Homo sapiens, UniProt Q99500); experiment: Agonist activity at human S1P3 receptor expressed in CHO cells assessed as intracellular calcium mobilization; format: functional, cell-based
Mus musculus = experiment: Immunomodulatory activity in ip dosed BALB/c mouse assessed as reduction in lymphocyte using FITC-conjugated hamster antimouse CD3e antibody by flow cytometry; format: functional
How it was run: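 Male BALB/c mice given the alcohol form intraperitoneally; peripheral blood taken from posterior vena cava 24 h later, hemolyzed and fixed. CD3+ T and CD45R+ (B220) B cells counted by two-colour flow cytometry. ED50 is the dose lowering lymphocyte count by 50% versus vehicle-treated controls; 5 animals per compound.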

Sequence of Sphingosine 1-phosphate receptor 1 (P21453 whole entry): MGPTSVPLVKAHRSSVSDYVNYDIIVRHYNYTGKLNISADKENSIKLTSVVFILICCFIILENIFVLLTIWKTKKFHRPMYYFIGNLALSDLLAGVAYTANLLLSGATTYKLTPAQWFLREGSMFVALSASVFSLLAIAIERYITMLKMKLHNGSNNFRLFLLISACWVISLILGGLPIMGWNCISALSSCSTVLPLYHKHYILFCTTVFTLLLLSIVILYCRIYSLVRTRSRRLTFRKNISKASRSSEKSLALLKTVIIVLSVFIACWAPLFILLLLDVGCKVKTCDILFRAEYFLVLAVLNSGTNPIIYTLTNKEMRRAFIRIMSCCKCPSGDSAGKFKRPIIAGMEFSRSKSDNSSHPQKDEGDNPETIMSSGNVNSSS
Sequence of Sphingosine 1-phosphate receptor 3 (Q99500 whole entry): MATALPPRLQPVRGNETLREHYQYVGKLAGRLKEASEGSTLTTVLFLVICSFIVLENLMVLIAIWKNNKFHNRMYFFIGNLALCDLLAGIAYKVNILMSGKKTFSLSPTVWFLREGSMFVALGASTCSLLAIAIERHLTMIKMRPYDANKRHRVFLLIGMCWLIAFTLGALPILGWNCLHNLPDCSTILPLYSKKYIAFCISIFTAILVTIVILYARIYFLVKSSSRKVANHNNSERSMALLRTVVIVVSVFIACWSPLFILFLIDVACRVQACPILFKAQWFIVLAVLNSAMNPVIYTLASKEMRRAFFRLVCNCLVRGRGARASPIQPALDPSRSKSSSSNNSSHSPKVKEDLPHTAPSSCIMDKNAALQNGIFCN

EC50 [1] [nM]	EC50 [2] [nM]	SMILES	ID50 (Rattus norvegicus) [mg/kg]	ED50 (Mus musculus) [mg/kg]
–	–	CCCCCCCCc1ccc(CCC(N)(CO)COP(=O)(O)O)cc1 (configuration not stated)	0.012	–
1.8	83	Cc1ccc(Oc2ccc(-c3ccc(CCC(N)(CO)COP(=O)(O)O)cc3)c(F)c2)cc1 (configuration not stated)	0.016	–
–	–	COc1ccc(Sc2ccc(-c3ccc(CCC(N)(CO)CO)cc3)c(F)c2)cc1	–	0.28
3.1	> 1000	CCCCOc1ccc(-c2ccc(CCC(N)(CO)COP(=O)(O)O)cc2)cc1Cl (configuration not stated)	–	–
–	–	NC(CO)(CO)CCc1ccc(-c2ccc(Sc3ccc(F)cc3)cc2F)cc1	–	0.07
–	–	NC(CO)(CO)CCc1ccc(-c2ccc(OCc3ccccc3)cc2F)cc1	–	0.01
–	–	Cc1ccc(Oc2ccc(-c3ccc(CCC(N)(CO)CO)cc3)c(F)c2)cc1	–	0.04
–	–	Cc1ccc(Sc2ccc(-c3ccc(CCC(N)(CO)CO)c(Cl)c3)c(F)c2)cc1	–	0.04
–	–	CCCCOc1ccc(-c2ccc(CCC(N)(CO)CO)cc2)cc1Cl	–	1.3
–	–	CCCCOc1ccc(-c2ccc(CCC(N)(CO)CO)cc2)cc1	–	0.22
0.84	4.9	NC(CO)(CCc1ccc(-c2ccc(SCc3ccccc3)cc2F)cc1)COP(=O)(O)O (configuration not stated)	0.008	–
1.1	> 1000	CCCCCc1ccc(-c2ccc(CCC(N)(CO)COP(=O)(O)O)cc2)c(F)c1 (configuration not stated)	–	–
3	> 1000	Cc1ccc(Sc2ccc(-c3ccc(CCC(N)(CO)COP(=O)(O)O)cc3)c(F)c2)cc1 (configuration not stated)	–	–
0.62	> 1000	CCCCOc1ccc(-c2ccc(CCC(N)(CO)COP(=O)(O)O)c(Cl)c2)cc1 (configuration not stated)	0.013	–
–	–	CCCCOc1ccc(-c2ccc(CCC(N)(CO)CO)c(Cl)c2)cc1	–	0.08
–	–	NC(CO)(CO)CCc1ccc(-c2ccc(Oc3ccccc3)cc2)cc1	–	0.25
1.2	> 1000	CCCCOc1cc(F)c(-c2ccc(CCC(N)(CO)COP(=O)(O)O)cc2)cc1F (configuration not stated)	–	–
–	–	NC(CO)(CO)CCc1ccc(-c2ccc(Oc3ccccc3)cc2)cc1Cl	–	0.16
4.7	> 1000	NC(CO)(CCc1ccc(-c2ccc(Oc3ccccc3)cc2)cc1Cl)COP(=O)(O)O (configuration not stated)	0.087	–
–	–	CCCCCc1ccc(-c2ccc(CCC(N)(CO)CO)cc2)c(F)c1	–	0.1
–	–	CCCCOc1ccc(-c2ccc(CCC(N)(CO)CO)cc2)c(F)c1	–	0.06
0.64	> 1000	CCCCCc1ccc(-c2ccc(CCC(N)(CO)COP(=O)(O)O)c(Cl)c2)cc1 (configuration not stated)	–	–
21	> 1000	NC(CO)(CCc1ccc(-c2ccc(Oc3ccccc3)cc2)cc1)COP(=O)(O)O (configuration not stated)	0.14	–
–	–	NC(CO)(CO)CCc1ccc(-c2ccc(SCc3ccccc3)cc2)cc1Cl	–	0.08

EC50 [1] [nM]	EC50 [2] [nM]	SMILES	ID50 (Rattus norvegicus) [mg/kg]	ED50 (Mus musculus) [mg/kg]
–	–	NC(CO)(CO)CCc1ccc(-c2ccc(Sc3ccc(C(F)(F)F)cc3)cc2F)cc1	–	0.34
–	–	CCCCOc1ccc(-c2ccc(CCC(N)(CO)CO)cc2)c(C)c1	–	3.4
–	–	Cc1cccc(Sc2ccc(-c3ccc(CCC(N)(CO)CO)cc3)c(F)c2)c1	–	0.13
–	–	NC(CO)(CO)CCc1ccc(-c2ccc(SCc3ccccc3)cc2F)cc1	–	0.04
1.6	13	NC(CO)(CCc1ccc(-c2ccc(OCc3ccccc3)cc2)cc1Cl)COP(=O)(O)O (configuration not stated)	0.017	–
–	–	NC(CO)(CO)CCc1ccc(-c2ccc(Sc3ccccc3)cc2F)cc1	–	0.42
2	> 1000	Cc1cccc(Sc2ccc(-c3ccc(CCC(N)(CO)COP(=O)(O)O)cc3)c(F)c2)c1 (configuration not stated)	0.063	–
–	–	CCCCCc1ccc(-c2ccc(CCC(N)(CO)CO)c(Cl)c2)cc1	–	0.11
–	–	COc1cccc(Sc2ccc(-c3ccc(CCC(N)(CO)CO)cc3)c(F)c2)c1	–	0.11
–	–	NC(CO)(CO)CCc1ccc(-c2ccc(OCc3ccccc3)cc2)cc1Cl	–	0.13
–	–	CC(C)c1ccc(Sc2ccc(-c3ccc(CCC(N)(CO)CO)cc3)c(F)c2)cc1	–	0.15
3.6	> 1000	NC(CO)(CCc1ccc(-c2ccc(Sc3ccccc3)cc2F)cc1)COP(=O)(O)O (configuration not stated)	–	–
–	–	NC(CO)(CO)CCc1ccc(-c2ccc(Sc3cccc(F)c3)cc2F)cc1	–	0.16
–	–	CCCCCCCCc1ccc(CCC(N)(CO)CO)cc1 [FINGOLIMOD]	–	0.02
–	–	CCCCOc1ccc(-c2ccc(CCC(N)(CO)CO)cc2)cc1F	–	0.21
1.3	> 1000	CCCCOc1ccc(-c2ccc(CCC(N)(CO)COP(=O)(O)O)cc2)cc1F (configuration not stated)	–	–
–	–	Cc1ccc(Sc2ccc(-c3ccc(CCC(N)(CO)CO)cc3)c(F)c2)cc1	–	0.05
–	–	CCc1ccc(Sc2ccc(-c3ccc(CCC(N)(CO)CO)cc3)c(F)c2)cc1	–	0.04
–	–	CCCCOc1cc(F)c(-c2ccc(CCC(N)(CO)CO)cc2)cc1F	–	0.15
0.53	51	CCCCOc1ccc(-c2ccc(CCC(N)(CO)COP(=O)(O)O)cc2)c(F)c1.F (configuration not stated)	0.009	–
0.81	> 1000	CCCCOc1ccc(-c2ccc(CCC(N)(CO)COP(=O)(O)O)cc2)cc1 (configuration not stated)	0.008	–
1.1	4.1	NC(CO)(CCc1ccc(-c2ccc(OCc3ccccc3)cc2F)cc1)COP(=O)(O)O (configuration not stated)	0.014	–
4.2	> 1000	Cc1ccc(Sc2ccc(-c3ccc(CCC(N)(CO)COP(=O)(O)O)c(Cl)c3)c(F)c2)cc1 (configuration not stated)	0.016	–
–	–	NC(CO)(CO)CCc1ccc(-c2ccc(Sc3ccc(Cl)cc3)cc2F)cc1	–	0.18

Source: ChEMBL document CHEMBL1156200, “Removal of sphingosine 1-phosphate receptor-3 (S1P(3)) agonism is essential, but inadequate to obtain immunomodulating 2-aminopropane-1,3-diol S1P(1) agonists with reduced effect on heart rate” (J Med Chem, 2010)
